# In the library only some 2.9% were active in any assay of this set; here they are far more common.
# IMP-1 inh-1 – IMP-1 metallo-beta-lactamase inhibitors, primary screen, biochemical, epi-absorbance readout, Pseudomonas aeruginosa enzyme; metallo-beta-lactamase IMP-1 (Pseudomonas aeruginosa); purified IMP-1, nitrocefin hydrolysis, epi-absorbance fluorescence; inhibition, % at 5.6 µM; 290,000 compounds, 0.45% hits;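 active = inhibition above the mean plus 3 SD of all compounds in the same screening run, cut at about 4.5% in these data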
#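 System: purified IMP-1; amount: IMP-1 0.2 nM before substrate addition; compound: single dose, 5.6 µM; times: 25 °C, 15 min preincubation, 25 min reaction; signal: Epi-absorbance via hydrolysed-nitrocefin quenching of white-plate fluorescence, 480/530 nm, EDTA stop; benchmarks: DMSO with and without IMP-1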
# FID counter – compounds displacing fluorescent DNA intercalator, primary screen, artefact control for HCV NS3 helicase inhibitor project, biochemical, FID fluorescence | DNA fluorescent intercalator displacement | inhibition, % at 7.9 µM | 290,000 compounds, 0.17% hits; in the data active = inhibition above about 37%;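 also: higher means more ethidium bromide displaced from hairpin DNA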
# UBC9 SUMO inh – inhibitors of in vitro SUMOylation cascade, primary screen, biochemical, HTRF, uHTS; SUMO-conjugating enzyme UBC9 (Homo sapiens), P63279; HTRF SUMOylation assay, SAE1/SAE2 + UBC9; inhibition, % at 35 µM; 290,000 compounds, 0.36% hits; AID 2006, 2009; in the data active = inhibition above about 50%, passing the limit was not always enough
# Target sequence (P63279 whole entry, looked up): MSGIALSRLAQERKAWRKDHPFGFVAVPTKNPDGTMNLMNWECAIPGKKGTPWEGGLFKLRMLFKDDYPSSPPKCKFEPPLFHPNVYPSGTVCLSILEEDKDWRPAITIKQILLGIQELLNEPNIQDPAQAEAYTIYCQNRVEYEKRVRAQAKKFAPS
# SUMO Mot1 rescue – yeast Mot1-301 growth rescue at high temperature, primary screen, SUMOylation pathway inhibitor project, S. cerevisiae, ATP luminescence, 38.5C; 320,000 compounds, 1% hits; S. cerevisiae Mot1-301 growth rescue; percent above DMSO median, 100 means doubled; growth rescue, % at 18.8 µM; AID 2716, 2010;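 active = every valid replicate shows activation above 250% relative to neutral control wells; inactive = the rest, any valid replicate at or below 250%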
# VIM-2 inh – VIM-2 metallo-beta-lactamase inhibitors, primary screen, biochemical, epi-absorbance readout, Pseudomonas aeruginosa enzyme. AID 1527, 2009. purified VIM-2, nitrocefin hydrolysis, epi-absorbance fluorescence. inhibition, % at 5.6 µM. 290,000 compounds, 0.89% hits;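 active = inhibition above the mean of all tested compounds plus 3 SD, cutoff set per screening run, cut at about 7.5% in these data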;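 also: red hydrolysis product quenches plate fluorescence so inhibitors raise well fluorescence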
# NALP1 inh – NALP1 inflammasome inhibitors in reconstituted yeast, colorimetric, S. cerevisiae, triplicate retest; S. cerevisiae NALP1/ASC/caspase-1 growth, X-gal OD620, 72 h; inhibition, % at 10 µM; 280,000 compounds, 0.61% hits; AID 2071, 2009; in the data active = inhibition mostly above about 24%, no sharp cut-off; inactive = mostly below about 32%
# IMP-1 inh-2 – IMP-1 metallo-beta-lactamase inhibitors, confirmation, selectivity assay for selective VIM-2 inhibitor project, biochemical, epi-absorbance readout, triplicate. shares compounds with VIM-2 inh. purified IMP-1, nitrocefin hydrolysis, epi-absorbance fluorescence. inhibition, % at 5.6 µM. 1,300 tested, under 10 active; call rule not given here
# VIM-2 FRET inh – VIM-2 inhibitors in FRET format, confirmation, artefact control for selective VIM-2 inhibitor project, biochemical, epi-absorbance artifact exclusion; AID 1857, 2009; inhibition, % at 5.6 µM; 1,300 compounds, 23% hits; purified VIM-2, CCF2 FRET substrate hydrolysis; shares compounds with VIM-2 inh;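 active = inhibition above the mean of all tested compounds plus 3 SD, cut at about 19% in these data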
# TEM-1 inh – TEM-1 serine beta-lactamase inhibitors, counter-screen for VIM-2 inhibitor project, biochemical, epi-absorbance, HTS; inhibition, % at 5.6 µM; AID 1866, 2009; 1,300 compounds, 3% hits; shares compounds with VIM-2 inh; Purified TEM-1, nitrocefin hydrolysis, epi-absorbance fluorescence;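 active = inhibition above that campaign's mean inhibition plus 3 SD, cut at about 0.46% in these data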
# Target sequence (P62593 whole entry, looked up): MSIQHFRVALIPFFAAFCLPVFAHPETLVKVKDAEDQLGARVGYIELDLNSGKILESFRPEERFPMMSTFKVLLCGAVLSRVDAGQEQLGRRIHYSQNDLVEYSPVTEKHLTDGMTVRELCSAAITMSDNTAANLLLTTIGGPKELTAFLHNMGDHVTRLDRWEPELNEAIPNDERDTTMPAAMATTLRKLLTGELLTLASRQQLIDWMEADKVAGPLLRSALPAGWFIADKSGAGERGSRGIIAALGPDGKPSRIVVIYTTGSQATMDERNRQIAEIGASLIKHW
# VIM-2 confirm 2 – VIM-2 metallo-beta-lactamase inhibitors, confirmation, biochemical, epi-absorbance, hits shared with IMP-1 screen; shares compounds with VIM-2 inh; purified VIM-2, nitrocefin hydrolysis; inhibition, % at 5.6 µM; 1,300 compounds, 96% hits; AID 2187, 2009;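 active = inhibition of the VIM-2 beta-lactamase enzyme above about 11% from the earlier first-round screen, limit read from the data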
# Numbers stand for hits; i = inactive; nt = no result given.
SMILES,IMP-1 inh-1,FID counter,UBC9 SUMO inh,SUMO Mot1 rescue,VIM-2 inh,NALP1 inh,IMP-1 inh-2,VIM-2 FRET inh,TEM-1 inh,VIM-2 confirm 2
CSc1nc2nc(-c3cccs3)cc(C(F)(F)F)c2c(=O)[nH]1,i,i,i,i,i,i,nt,nt,nt,nt
O=C(CCN1C(=O)/C(=C/c2ccccc2F)SC1=S)NCCCn1ccnc1,i,i,nt,i,36.5,i,i,44.0,i,41.4
Cc1cc([N+](=O)[O-])c(C)cc1-c1ccc(/C=N/n2cnnc2)o1,i,i,i,i,44.5,i,i,i,i,49.6
Cc1n[nH]c(=S)n1/N=C/c1ccc(-c2ccccc2[N+](=O)[O-])o1,i,i,i,i,i,i,nt,nt,nt,nt
O=C(CSc1nnc(NC(=O)c2cccc(F)c2)s1)NCc1ccco1,i,i,i,i,33,i,i,54,i,39
FC(F)(F)C(F)(F)c1nnc2ccc(-n3ccnc3)nn12,i,i,i,i,i,i,nt,nt,nt,nt
NC(=O)N=Nc1c2[nH]c3ccccc3nc-2c2ccccc12,i,i,i,i,21,i,i,i,i,38
CN(C)CCNC(=O)c1csc(Nc2cccc3ccccc23)n1,i,i,i,i,13.1,i,i,i,i,22.2
CN(C)C(CNC(=S)Nc1ccc(Cl)cc1)c1cccnc1 (centres undefined),i,i,i,i,i,i,nt,nt,nt,nt
C[C@@]12C(=O)Nc3cc(Cl)ccc3C(=O)N1[C@H]1c3cc(Cl)ccc3OC[C@@H]1[C@@H]2c1ccccc1,nt,nt,nt,i,nt,nt,nt,nt,nt,nt
Cc1nc(NCCc2cnc[nH]2)c2oc3ccccc3c2n1,i,i,i,i,71,i,i,i,1.7,84
CCN(CC)CCNC(=O)c1[nH]c2ccc(OCc3ccccc3)cc2c1C,i,i,i,i,i,i,nt,nt,nt,nt
COC(=O)c1c(NC(=O)c2ccccc2OC)sc(C(=O)N2CCOCC2)c1C,i,i,i,i,14,i,i,i,i,20
C[n+]1ccc(/C=N/Nc2nc(Cl)c(C#N)c(Cl)c2Cl)cc1,i,i,i,i,42.7,i,i,34.2,i,53.1
CC1(c2ccc([N+](=O)[O-])cc2)NC(=O)NC1=O (centres undefined),i,i,i,i,i,i,nt,nt,nt,nt
CCn1cc(CN2CCCC(C(=O)Nc3ccc(-c4cscn4)cc3)C2)c(C)n1 (centres undefined),i,i,i,i,i,i,nt,nt,nt,nt
CCN1CSC(=S)N(Cc2ccccc2)C1,i,i,i,i,i,i,nt,nt,nt,nt
Cc1c(OC(C)C(=O)NCc2ccncc2)ccc2c3c(c(=O)oc12)CCC3 (centres undefined),i,i,i,i,23,i,i,i,i,36
O=[N+]([O-])c1ccc(-c2ccc(/C=N/n3cnnc3)o2)c(Br)c1,i,i,i,i,44.6,i,i,i,i,57.2
CCOC(=O)NNc1ccccc1,i,i,i,i,i,i,nt,nt,nt,nt
CCOC(=O)c1cnc(-n2nc(C)cc2C)nc1Nc1ccc(N(C)C)cc1,i,i,i,i,26,i,i,i,i,75
Cn1c(SCC(=O)NC2CC2)nnc1-c1ccccc1,i,i,i,i,i,i,nt,nt,nt,nt
COc1cc2c(cc1OC)CN(S(=O)(=O)c1ccccc1F)CC2,i,i,i,i,i,i,nt,nt,nt,nt
Cc1ccc(-c2nn(C)c(=O)c3ccccc23)cc1S(=O)(=O)NCCN1CCOCC1,i,i,i,i,14,i,i,i,i,28
CC(=O)NC(Cc1c[nH]c2ccccc12)C(=O)OCC(=O)Nc1ccc2c(c1)OCO2 (centres undefined),i,i,i,i,i,i,nt,nt,nt,nt
SMILES,IMP-1 inh-1,FID counter,UBC9 SUMO inh,SUMO Mot1 rescue,VIM-2 inh,NALP1 inh,IMP-1 inh-2,VIM-2 FRET inh,TEM-1 inh,VIM-2 confirm 2
Cc1cc2cc(C)c3nnc(SCC(=O)NCc4ccco4)n3c2cc1C,i,i,i,i,13,i,i,i,i,24
O=C(CSc1nnc(C2CC2)n1C1CC1)c1ccccc1F,nt,nt,nt,i,nt,nt,nt,nt,nt,nt
Cc1ccccc1NC(=O)CSc1ccc(-c2ccc(-n3cccn3)cc2)nn1,nt,nt,nt,i,nt,nt,nt,nt,nt,nt
CC(C)N1CCc2c(sc(NC(=O)c3cc(-c4cccs4)nc4ccccc34)c2C(N)=O)C1,i,i,i,i,19.8,i,i,i,i,46.2
COc1ccc(C(=O)NNC2=CC(=O)CC(C)(C)C2)cc1,i,i,i,i,i,i,nt,nt,nt,nt
CC(C)CN(C(=O)COC(=O)CN1C(=O)c2ccccc2C1=O)c1c(N)n(Cc2ccccc2)c(=O)[nH]c1=O,nt,nt,nt,i,nt,nt,nt,nt,nt,nt
COc1ccc(OC)c(N2CC(O)=C(c3nc4ccccc4s3)C2=N)c1,4.5,i,i,i,i,i,nt,nt,nt,nt
COc1ccc(NC(=O)c2nnn(CC(=O)Nc3ccccc3OC)c2N)c(OC)c1,i,i,i,i,i,i,nt,nt,nt,nt
CCc1nc(Nc2ccncc2)c2oc3ccccc3c2n1,i,i,i,i,44,i,i,i,i,54
Cc1c(OCC(=O)NCc2cccnc2)ccc2c3c(c(=O)oc12)CCC3,i,i,i,i,27,i,i,i,i,31
COc1ccc(CC(=O)N(Cc2ccccc2)C(C)C)cc1,i,i,i,i,i,i,nt,nt,nt,nt
CCc1ccc(Cn2nnc(C(=O)Nc3ccc(OC)cc3OC)c2N)cc1,i,i,i,i,i,45,nt,nt,nt,nt
CC(=O)Nc1ccc(Nc2nc(C)nc3c2oc2ccccc23)cc1,i,i,i,i,18,i,i,i,i,29
Cc1nc(Nc2ccncc2)c2oc3ccccc3c2n1,i,i,i,i,45,i,i,i,i,57
CCCCS(=O)(=O)N1CCCC(C(=O)NCCc2ccccc2)C1 (centres undefined),i,i,i,i,i,i,nt,nt,nt,nt

# High-throughput results (PubChem)
